Source: ChEMBL document CHEMBL1129636 (J Med Chem, 1996)

Experiments:
[1] = target: T1, Glutamate receptor ionotropic, kainate 2 (Homo sapiens, UniProt Q13002); test: Electrophysiological activity at 10 uM domoate from HEK293 cells transfected with Ionotropic glutamate receptor kainate 2; format: functional, cell-based
In short: (§1)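 Whole-cell voltage clamp (tight-seal patch clamp) of HEK293 line EAA4-9 stably expressing human GluR6, with cells plated on glass coverslips. Bath: NaCl 138, CaCl2 5, MgCl2 1, KCl 5, HEPES 10, glucose 10 mM, pH 7.4. Pipette: KCl 140, MgCl2 1, HEPES 10, EGTA 0.1 mM, pH 7.2. Test agonist at 1, 10 or 30 uM by bath perfusion with 2.5 uM concanavalin A. Inward current expressed as percent of the response to 1 uM domoate.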

[2] = target: T1, Glutamate receptor ionotropic, kainate 2; test: Electrophysiological activity at 1 uM domoate from HEK293 cells transfected with ionotropic glutamate receptor kainate 2; format: functional, cell-based; in short: as §1
[3] = target: T1, Glutamate receptor ionotropic, kainate 2; test: Electrophysiological activity at 30 uM domoate from HEK293 cells transfected with ionotropic glutamate receptor kainate 2; format: functional, cell-based; in short: as §1
[4] = target: T1, Glutamate receptor ionotropic, kainate 2; test: Inhibition of [3H]kainate binding at ionotropic glutamate receptor kainate 2
In short: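 Frozen EAA4-9 cells (HEK293 stably expressing human GluR6) lysed in ice-cold water and pelleted at 50000g. Membranes washed in 50 mM Tris-HCl, pH 7.5 at 5 °C, to remove glutamate. Nonspecific binding defined with 1 mM L-glutamate, and bound ligand separated by centrifugation. Ki reported.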

[5] = target: Glutamate receptor ionotropic, kainate 2 (Rattus norvegicus, UniProt P42260); test: Inhibition of [3H]kainate binding at rat forebrain ionotropic glutamate receptor kainate 2
Sequence of Glutamate receptor ionotropic, kainate 2 (Rattus norvegicus, UniProt P42260) (P42260 whole entry): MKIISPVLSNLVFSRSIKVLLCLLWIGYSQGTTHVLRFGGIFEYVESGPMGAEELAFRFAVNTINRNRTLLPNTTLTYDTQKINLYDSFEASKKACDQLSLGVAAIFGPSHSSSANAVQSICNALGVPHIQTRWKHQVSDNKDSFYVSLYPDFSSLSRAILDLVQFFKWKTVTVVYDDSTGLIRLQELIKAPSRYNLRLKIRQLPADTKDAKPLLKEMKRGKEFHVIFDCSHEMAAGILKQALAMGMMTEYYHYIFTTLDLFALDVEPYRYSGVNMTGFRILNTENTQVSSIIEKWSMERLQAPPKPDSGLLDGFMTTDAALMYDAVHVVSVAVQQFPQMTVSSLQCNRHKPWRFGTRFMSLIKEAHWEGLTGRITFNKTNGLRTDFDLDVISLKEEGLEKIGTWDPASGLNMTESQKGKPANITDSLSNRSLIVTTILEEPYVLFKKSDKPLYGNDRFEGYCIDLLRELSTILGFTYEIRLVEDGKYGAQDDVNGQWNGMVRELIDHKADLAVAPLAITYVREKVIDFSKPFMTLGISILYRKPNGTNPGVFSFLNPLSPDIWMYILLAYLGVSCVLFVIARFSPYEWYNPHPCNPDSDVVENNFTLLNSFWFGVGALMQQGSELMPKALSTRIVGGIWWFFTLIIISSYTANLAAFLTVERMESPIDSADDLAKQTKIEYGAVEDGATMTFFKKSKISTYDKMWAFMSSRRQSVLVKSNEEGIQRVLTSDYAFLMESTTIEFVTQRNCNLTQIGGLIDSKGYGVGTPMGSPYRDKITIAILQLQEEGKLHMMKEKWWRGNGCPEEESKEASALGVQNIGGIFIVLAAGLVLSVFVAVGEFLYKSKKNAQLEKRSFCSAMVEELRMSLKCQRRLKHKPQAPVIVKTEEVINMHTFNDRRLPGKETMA

T1 sequence (Q13002 whole entry, the tested form may be a part): as the sequence (P42260 whole entry) above, with S5F, V7I, L11P, S14R, S16T, I17V, V19L, V494A counted along it

Compound	Response [1]	Response [2]	Response [3]	Ki [4] [nM]	Ki [5] [nM]
C=C(c1ccc(-c2ccccc2)cc1)[C@H]1CN[C@H](C(=O)O)[C@H]1CC(=O)O	58%	36%	66%	131	9.1
C=C(c1cccc(-c2ccccc2)c1)[C@@H]1CN[C@H](C(=O)O)[C@H]1CC(=O)O	0%	0%	0%	3110	–
C=C(c1cc(C)cc(C)c1)[C@H]1CN[C@H](C(=O)O)[C@H]1CC(=O)O	73%	23%	108%	169	9.5
C=C(c1ccccc1)[C@H]1CN[C@H](C(=O)O)[C@H]1CC(=O)O	81%	48%	80%	29.8	1.6
C=C(c1ccccc1)[C@@H]1CN[C@H](C(=O)O)[C@H]1CC(=O)O	Neurotoxic	Neurotoxic	Neurotoxic	6970	230
C=C(C)c1ccc(C(=C)[C@H]2CN[C@H](C(=O)O)[C@H]2CC(=O)O)cc1	61%	17%	66%	132	3.6
C=C(c1ccc(OCCCCCc2ccccc2)cc1)[C@H]1CN[C@H](C(=O)O)[C@H]1CC(=O)O	13%	0%	27%	1300	126
C=C(c1ccc(OCCCC)cc1)[C@H]1CN[C@H](C(=O)O)[C@H]1CC(=O)O	86%	33%	99%	147	2.8
C=C(c1ccc(C)cc1)[C@H]1CN[C@H](C(=O)O)[C@H]1CC(=O)O	72%	61%	76%	41.1	2.6
C=C(C)[C@H]1CN[C@H](C(=O)O)[C@H]1CC(=O)O	85%	39%	101%	–	–
C=C(c1ccc(F)cc1)[C@H]1CN[C@H](C(=O)O)[C@H]1CC(=O)O	76%	43%	78%	38.4	2.7
C=C(c1cccc(OCCC(c2ccccc2)c2ccccc2)c1)[C@H]1CN[C@H](C(=O)O)[C@H]1CC(=O)O	6%	3%	14%	2420	210
C=C(c1ccc(OCCCCC)c(C)c1)[C@H]1CN[C@H](C(=O)O)[C@H]1CC(=O)O	46%	17%	58%	663	–
C=C(c1cccc(OCCCC)c1)[C@H]1CN[C@H](C(=O)O)[C@H]1CC(=O)O	8%	5%	40%	275	23.3
C=C(c1ccc(Oc2ccccc2)cc1)[C@H]1CN[C@H](C(=O)O)[C@H]1CC(=O)O	59%	15%	62%	210	11.9
C=C(c1ccc(CC)cc1)[C@H]1CN[C@H](C(=O)O)[C@H]1CC(=O)O	63%	22%	73%	82.2	7.7
C=C(c1ccc(OCCc2ccccc2)cc1)[C@H]1CN[C@H](C(=O)O)[C@H]1CC(=O)O	52%	16%	66%	126	6.2
C=C(c1ccc(C)c(C)c1)[C@H]1CN[C@H](C(=O)O)[C@H]1CC(=O)O	89%	50%	98%	108	2.3

Compound	Response [1]	Response [2]	Response [3]	Ki [4] [nM]	Ki [5] [nM]
C=C(CC)c1ccc(C(=C)[C@H]2CN[C@H](C(=O)O)[C@H]2CC(=O)O)cc1	38%	15%	52%	288	9
CC(c1ccccc1)[C@H]1CN[C@H](C(=O)O)[C@H]1CC(=O)O (some centres undefined)	0%	0%	0%	> 10000	–
C=C(c1cccc(OCCC(c2ccccc2)c2ccccc2)c1)[C@@H]1CN[C@H](C(=O)O)[C@H]1CC(=O)O	0%	0%	0%	> 10000	3000
C=C(c1ccc(CCC)cc1)[C@H]1CN[C@H](C(=O)O)[C@H]1CC(=O)O	54%	24%	66%	147	3.6
C=C(C)c1ccc(C(=C)[C@@H]2CN[C@H](C(=O)O)[C@H]2CC(=O)O)cc1	–	–	–	2300	5400
C=C(c1ccc(C(C)(C)C)cc1)[C@H]1CN[C@H](C(=O)O)[C@H]1CC(=O)O	31%	8%	46%	263	18.5
C=C(c1cccc(OCCc2ccccc2)c1)[C@H]1CN[C@H](C(=O)O)[C@H]1CC(=O)O	43%	6%	70%	667	16
C=C(c1ccc(F)c(C)c1)[C@H]1CN[C@H](C(=O)O)[C@H]1CC(=O)O	76%	38%	100%	54.3	1.9
C=C(c1cccc(-c2ccccc2)c1)[C@H]1CN[C@H](C(=O)O)[C@H]1CC(=O)O	98%	65%	103%	90.6	2.1
C=C(c1ccc(OCCc2ccccc2)c(C)c1)[C@H]1CN[C@H](C(=O)O)[C@H]1CC(=O)O	64%	12%	71%	129	–
C=C(c1ccc(OCCc2ccccc2)c(OC)c1)[C@H]1CN[C@H](C(=O)O)[C@H]1CC(=O)O	20%	2%	44%	1280	–
CC(c1cccc(-c2ccccc2)c1)[C@H]1CN[C@H](C(=O)O)[C@H]1CC(=O)O (some centres undefined)	14%	12%	16%	> 10000	–
C=C(c1cccc(C)c1)[C@H]1CN[C@H](C(=O)O)[C@H]1CC(=O)O	75%	29%	74%	123	2.2
C=C(c1ccc(OC)cc1)[C@H]1CN[C@H](C(=O)O)[C@H]1CC(=O)O	76%	37%	82%	57.4	3.9
C=C(c1cccc(OC)c1)[C@H]1CN[C@H](C(=O)O)[C@H]1CC(=O)O	77%	46%	87%	93.5	3.5
C=C(c1ccc(Cl)cc1)[C@H]1CN[C@H](C(=O)O)[C@H]1CC(=O)O	78%	52%	83%	31.7	3.9
C=C(c1ccc(CCCC)cc1)[C@H]1CN[C@H](C(=O)O)[C@H]1CC(=O)O	57%	11%	63%	146	4.8
